ChEMBL document CHEMBL1154139, “Isolation of aerucyclamides C and D and structure revision of microcyclamide 7806A: heterocyclic ribosomal peptides from Microcystis aeruginosa PCC 7806 and their antiparasite evaluation” (J Nat Prod, 2008)

Key:
Plasmodium falciparum [1] = assay: Antiplasmodial activity against Plasmodium falciparum W2; assay type: functional, organism-based
MCF7 = assay: Cytotoxicity against human MCF7 cells; assay type: cell-based
Plasmodium falciparum [2] = assay: Antiplasmodial activity against chloroquine-resistant Plasmodium falciparum K1 assessed as [3H]hypoxanthine incorporation after 48 hrs by beta-plate liquid scintillation counting; assay type: functional, organism-based
Outline: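 K1 strain (chloroquine- and pyrimethamine-resistant) in infected human red blood cells, RPMI 1640 with 5% Albumax, exposed to serial dilutions for 48 h at 37 °C under reduced oxygen. 0.5 µCi [3H]-hypoxanthine then added for a further 24 h. Cells harvested onto glass-fiber filters and counted. CPM expressed as % of untreated controls, IC50 taken from sigmoidal curves. Run in duplicate, repeated once.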

Thamnocephalus platyurus = assay: Cytotoxicity against Thamnocephalus platyurus; assay type: functional
Outline: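 Instar II-III larvae hatched from cysts, tested in multiwell plates at six concentrations from 1 to 100 µM, in triplicate. Value derived by nonlinear regression.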

[3] = tested on: Trypanosoma brucei rhodesiense; assay: Antitrypanosomal activity against Trypanosoma brucei rhodesiense STIB900 by fluorescence assay; assay type: functional, organism-based
L6 = assay: Cytotoxicity against rat L6 cells; assay type: cell-based
Outline: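 Rat skeletal myoblasts (L-6) grown in RPMI 1640 with 10% FBS and 2 mM L-glutamine, exposed to serial dilutions 90 to 0.123 µg/mL at 37 °C, 5% CO2. Alamar Blue (resazurin) read-out by fluorescence (ex 536/em 588 nm) as percent of control cultures; IC50 from sigmoidal inhibition curves.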

| SMILES | IC50 (Plasmodium falciparum [1]) [µM] | IC50 (MCF7) [µM] | IC50 (Plasmodium falciparum [2]) [µM] | LC50 (Thamnocephalus platyurus) [µM] | IC50 [3] [µM] | IC50 (L6) [µM] |
| --- | --- | --- | --- | --- | --- | --- |
| Cc1oc2nc1C(=O)N[C@H](C)c1nc(cs1)C(=O)N[C@H](C(C)C)c1nc(cs1)C(=O)N[C@@H]2C [VENTURAMIDE A] | 8.2 | 13.1 |  |  |  |  |
| CC[C@H](C)[C@H]1NC(=O)c2coc(n2)[C@H](C(C)C)NC(=O)[C@H]2N=C(O[C@@H]2C)[C@H](C)NC(=O)c2csc1n2 [AERUCYCLAMIDE C] |  |  | 2.3 | 70.5 | 9.2 | 106 |
| CC[C@H](C)[C@@H]1NC(=O)c2csc(n2)[C@@H]([C@@H](C)CC)NC(=O)c2csc(n2)CNC(=O)[C@H]2N=C1O[C@@H]2C [AERUCYCLAMIDE B] |  |  | 0.7 |  | 15.9 | 120 |
| CSCC[C@@H]1NC(=O)c2csc(n2)CNC(=O)[C@H]2N=C(O[C@@H]2C)[C@H](Cc2ccccc2)NC(=O)[C@@H]2CSC1=N2 [AERUCYCLAMIDE D] |  |  | 6.3 |  | 50.1 | > 153 |
| CC[C@H](C)[C@@H]1NC(=O)[C@H]2CSC(=N2)[C@@H]([C@@H](C)CC)NC(=O)c2csc(n2)CNC(=O)[C@H]2N=C1O[C@@H]2C [AERUCYCLAMIDE A] |  |  | 5 |  | 56.3 | > 168 |
| Cc1oc2nc1C(=O)N[C@H]([C@@H](C)O)c1nc(cs1)C(=O)N[C@H](C(C)C)c1nc(cs1)C(=O)N[C@@H]2C [VENTURAMIDE B] | 5.2 | > 54 |  |  |  |  |
